Reference: ChEMBL document CHEMBL4689842, “EUbOPEN Chemogenomics Library wave 1” (2021)
“And” between values parts separate entries of the source, which are not always exact repeats. Identical values can stand only once.

Test system: U2OS
Experiment: Multiplex assay against U2OS
Format: toxicity, cell-based
Details: human, 1 µM, compound concentration 1 uM
How it was run: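 Hoechst33342, BioTracker Green Microtubule Cytoskeleton Dye, MitoTracker Red and Annexin V Alexa Fluor 680 were added to live cells at seeding, and imaging on a CQ1 microscope at 37°C and 5% CO2 followed compound addition. Gating by CellPathfinder machine learning separated cells into Hoechst high-intensity objects or normal cells, then normal cells into healthy, pyknosed or fragmented nuclei, then pyknosed cells into mitotic or apoptotic. Per cents of healthy-nucleus cells are reported for the tubulin, mitochondrial-mass and membrane-permeability phenotypes.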

## Cc1cc(C)c(-n2ccn3nc(-c4cccnc4)cc23)cc1NC(=O)c1cc(C#N)cc(S(F)(F)(F)(F)F)c1 [BAY-826]
12 h, replicate 1
  Population Apoptotic (%): 68% and 80%
  Population Fragmented Nuclei (%): 11% and 8%
  Population Healthy Nuclei (%): 75% and 87%
  Population Hoechst High Intensity Objects (%): 4%
  Population Membrane Permeable-Phenotype (%): 45% and 44%
  Population Mitochondria Different-Phenotype (%): 41% and 26%
  Population Mitotic Cells (%): 31% and 20%
  Population Normal (%): 95%
  Population Pyknosed Nuclei (%): 13% and 5%
  Population Tubulin-Different-Phenotype (%): 99% and 93%
  Total Cell Count: 168 and 105
12 h, replicate 2
  Population Apoptotic (%): 75% and 78%
  Population Fragmented Nuclei (%): 13% and 15%
  Population Healthy Nuclei (%): 81% and 69%
  Population Hoechst High Intensity Objects (%): 11% and 12%
  Population Membrane Permeable-Phenotype (%): 36% and 35%
  Population Mitochondria Different-Phenotype (%): 27% and 79%
  Population Mitotic Cells (%): 25% and 21%
  Population Normal (%): 88% and 87%
  Population Pyknosed Nuclei (%): 15%
  Population Tubulin-Different-Phenotype (%): 68% and 100%
  Total Cell Count: 85
24 h, replicate 1
  Population Apoptotic (%): 50% and 85%
  Population Fragmented Nuclei (%): 9%
  Population Healthy Nuclei (%): 82% and 53%
  Population Hoechst High Intensity Objects (%): 5%
  Population Membrane Permeable-Phenotype (%): 36% and 51%
  Population Mitochondria Different-Phenotype (%): 44% and 78%
  Population Normal (%): 94%
  Population Tubulin-Different-Phenotype (%): 63%
  Total Cell Count: 134 and 155
24 h, replicate 2
  Population Apoptotic (%): 80% and 70%
  Population Fragmented Nuclei (%): 19% and 10%
  Population Healthy Nuclei (%): 50% and 78%
  Population Hoechst High Intensity Objects (%): 13% and 9%
  Population Membrane Permeable-Phenotype (%): 56% and 28%
  Population Mitotic Cells (%): 19% and 30%
  Population Normal (%): 87% and 90%
  Population Pyknosed Nuclei (%): 29% and 11%
  Population Tubulin-Different-Phenotype (%): 100% and 48%
  Total Cell Count: 100 and 98
